Results on three molecules are retold here after ChEMBL document CHEMBL2413015, “Synthesis, evaluation and molecular dynamics study of some new 4-aminopyridine semicarbazones as an antiamnesic and cognition enhancing agents” (Bioorg Med Chem, 2013).

The structures appear in SMILES notation.

In series [1] the test system is Rattus norvegicus. The series can be described thus: Activity at AChE in Charles Foster rat hippocampus assessed as substrate hydrolyzed per mg of protein at 10 mg/kg, po for 8 days by Ellman's method (reference value: 47.50 +/- 0.84 mol/min). The format is functional. On the technique in general: Ellman's reagent forms a yellow product with free thiols.
Series [2] deals with Rattus norvegicus. As to the kind of experiment: Cognitive enhancing effect in po dosed Wistar rat assessed as reversal of learning impairment measured as transfer latency administered for 8 days by elevated plus maze test. It is filed as functional, organism-based. Summed up:
(§1)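 Oral dosing at 5 or 10 mg/kg for 8 days, suspended in 0.3% carboxymethyl cellulose; vehicle-treated controls. Transfer latency on elevated plus maze measured on first and second days of exposure (treatment days 7 and 8). Mean ± SEM, n = 6, one-way ANOVA versus vehicle control.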

The test system of series [3] is Rattus norvegicus. As to the kind of experiment: Cognitive enhancing effect in Wistar rat assessed as reversal of learning impairment measured as transfer latency at 10 mg/kg, po for 8 days measured on second day of test by elevated plus maze test (reference value: 66.824 +/- 0.47 seconds). It is filed as functional. Summed up:
as §1

For series [4], the system named is Rattus norvegicus. As to the kind of experiment: Cognitive enhancing effect in Charles Foster rat assessed as reversal of scopolamine-induced amnesia measured as transfer latency at 10 mg/kg, po for 8 days administered 1 hr prior to scopolamine-challenge on day 7 measured on same day by elevated plus maze test (reference value: 67.83 +/- 0.94 seconds). It is filed as functional.

The subject of series [5] is Rattus norvegicus. As to the kind of experiment: Cognitive enhancing effect in Charles Foster rat assessed as reversal of scopolamine-induced amnesia measured as transfer latency at 5 mg/kg, po for 8 days administered 1 hr prior to scopolamine-challenge on day 7 measured on same day by elevated plus maze test (reference value: 67.83 +/- 0.94 seconds). The format is functional.

Series [6] relates to Rattus norvegicus. The series can be described thus: Cognitive enhancing effect in Wistar rat assessed as reversal of learning impairment measured as transfer latency at 10 mg/kg, po for 8 days measured on first day of test by elevated plus maze test (reference value: 70.846 +/- 0.76 seconds). It is filed as functional. In short, it runs like this: as §1
In series [7] the target is T1, Cholinesterase (Homo sapiens, UniProt P06276). As to the kind of experiment: Non competitive inhibition of human serum BChE using butyrylthiocholine iodide as substrate by Lineweaver-Burk plot analysis. Summed up: (§2)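 Ellman assay in phosphate buffer pH 8 with a fixed amount of cholinesterase. Thiocholine substrate was varied from below to above, but near, Km, with or without inhibitor. Inhibition type was assigned from Lineweaver–Burk plots.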
T1 sequence (P06276 whole entry): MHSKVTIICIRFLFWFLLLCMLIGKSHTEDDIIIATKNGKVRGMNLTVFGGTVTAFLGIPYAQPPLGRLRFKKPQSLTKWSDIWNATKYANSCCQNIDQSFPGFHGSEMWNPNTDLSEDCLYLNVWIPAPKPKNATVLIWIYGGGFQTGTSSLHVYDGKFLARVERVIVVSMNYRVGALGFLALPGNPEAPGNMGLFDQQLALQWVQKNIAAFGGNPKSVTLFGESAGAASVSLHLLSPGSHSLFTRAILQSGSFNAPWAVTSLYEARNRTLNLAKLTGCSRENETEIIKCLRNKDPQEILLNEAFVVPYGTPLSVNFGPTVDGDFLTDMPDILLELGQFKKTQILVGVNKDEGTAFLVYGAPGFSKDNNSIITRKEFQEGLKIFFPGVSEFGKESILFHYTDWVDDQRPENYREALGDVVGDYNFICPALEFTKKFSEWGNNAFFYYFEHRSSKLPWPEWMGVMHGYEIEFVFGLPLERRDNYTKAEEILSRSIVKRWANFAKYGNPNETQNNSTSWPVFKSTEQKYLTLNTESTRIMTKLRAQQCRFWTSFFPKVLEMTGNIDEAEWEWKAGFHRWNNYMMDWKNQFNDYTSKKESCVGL

Series [8] has as its system Rattus norvegicus. As to the kind of experiment: Cognitive enhancing effect in Wistar rat assessed as reversal of learning impairment measured as transfer latency at 5 mg/kg, po for 8 days measured on second day of test by elevated plus maze test (reference value: 66.824 +/- 0.47 seconds). It is filed as functional. In short, it runs like this: as §1
In series [9] the test system is Rattus norvegicus. The series can be described thus: Toxicity in albino rat assessed as mortality upto 100 mg/kg after 30 mins to 48 hrs. The format is organism-based. Set-up: dose 100 mg/kg. The conditions noted are these: in vivo. Summed up: (§3)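 Acute toxicity followed OECD guidelines. Nulliparous, non-pregnant female albino rats (120–150 g) were fasted overnight with water ad libitum. Graded oral doses up to 100 mg/kg were given in 0.3% carboxymethyl cellulose. Rats were observed continuously for 30 min, at 2 h and up to 48 h for behavioural or autonomic changes, tremors, convulsions, salivation, diarrhoea, sleep, lacrimation, cardiovascular signs, feeding and mortality.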

The test system of series [10] is Rattus norvegicus. As to the kind of experiment: Toxicity in albino rat assessed as change in normal behavioral response upto 100 mg/kg after 30 mins to 48 hrs. The format is organism-based. Set-up: dose 100 mg/kg. Conditions: in vivo. In short, it runs like this:
as §3

Series [11] concerns Rattus norvegicus. The series can be described thus: Cognitive enhancing effect in Charles Foster rat assessed as reversal of scopolamine-induced amnesia measured as transfer latency at 5 mg/kg, po for 8 days administered 1 hr prior to scopolamine-challenge on day 7 measured on day 8 by elevated plus maze test (reference value: 62.17 +/- 0.47 seconds). The format is functional.

In series [12] the test system is Rattus norvegicus. The series can be described thus: Activity at AChE in Charles Foster rat hypothalamus assessed as substrate hydrolyzed per mg of protein at 5 mg/kg, po for 8 days by Ellman's method (reference value: 40.50 +/- 0.76 mol/min). It is filed as functional.
Series [13] deals with T1, Cholinesterase. As to the kind of experiment: Inhibition of human serum BChE using butyrylthiocholine iodide as substrate preincubated for 20 mins prior to substrate addition by Ellman's method. In short, it runs like this: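 Human serum BChE was dissolved in 0.1% gelatine. The final mix held 0.1 M phosphate pH 8.0, DTNB, 0.02 unit/mL enzyme and butyrylthiocholine iodide. Five inhibitor concentrations spanning 20–80% inhibition were preincubated with enzyme for 20 min at 37 °C, then substrate was added. Rate was read at 412 nm over 5 min against an enzyme-free blank. Each point was run in triplicate, and IC50 was read graphically from log concentration–% inhibition curves.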

Series [14] has as its system Rattus norvegicus. As to the kind of experiment: Activity at AChE in Charles Foster rat prefrontal cortex assessed as substrate hydrolyzed per mg of protein at 5 mg/kg, po for 8 days by Ellman's method (reference value: 45.83 +/- 0.94 mol/min). The format is functional.
Series [15] deals with Rattus norvegicus. The series can be described thus: Activity at AChE in Charles Foster rat hypothalamus assessed as substrate hydrolyzed per mg of protein at 10 mg/kg, po for 8 days by Ellman's method (reference value: 40.50 +/- 0.76 mol/min). It is filed as functional.
In series [16] the test system is Rattus norvegicus. The series can be described thus: Cognitive enhancing effect in Wistar rat assessed as reversal of learning impairment measured as transfer latency at 5 mg/kg, po for 8 days measured on first day of test by elevated plus maze test (reference value: 70.846 +/- 0.76 seconds). The format is functional. In short, it runs like this: as §1
Series [17] is described as follows: Selectivity ratio of IC50 for human serum BChE to IC50 for electric eel AChE. Summed up: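 Ratio of IC50 (BChE) to IC50 (AChE). Both came from Ellman assays at 0.1 M phosphate pH 8.0 and 0.02 unit/mL enzyme: AChE (stock in phosphate buffer) with acetylthiocholine, human serum BChE (stock in 0.1% gelatine) with butyrylthiocholine.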
In series [18] the test system is Rattus norvegicus. As to the kind of experiment: Activity at AChE in Charles Foster rat hippocampus assessed as substrate hydrolyzed per mg of protein at 5 mg/kg, po for 8 days by Ellman's method (reference value: 47.50 +/- 0.84 mol/min). The format is functional.
Series [19] concerns Rattus norvegicus. The series can be described thus: Cognitive enhancing effect in Charles Foster rat assessed as reversal of scopolamine-induced amnesia measured as transfer latency at 10 mg/kg, po for 8 days administered 1 hr prior to scopolamine-challenge on day 7 measured on day 8 by elevated plus maze test (reference value: 62.17 +/- 0.47 seconds). It is filed as functional.

The target of series [20] is T2, Acetylcholinesterase (Electrophorus electricus, UniProt O42275). As to the kind of experiment: Inhibition of electric eel AChE using acetylthiocholine iodide as substrate preincubated for 20 mins prior to substrate addition by Ellman's method.
T2 sequence (O42275 whole entry): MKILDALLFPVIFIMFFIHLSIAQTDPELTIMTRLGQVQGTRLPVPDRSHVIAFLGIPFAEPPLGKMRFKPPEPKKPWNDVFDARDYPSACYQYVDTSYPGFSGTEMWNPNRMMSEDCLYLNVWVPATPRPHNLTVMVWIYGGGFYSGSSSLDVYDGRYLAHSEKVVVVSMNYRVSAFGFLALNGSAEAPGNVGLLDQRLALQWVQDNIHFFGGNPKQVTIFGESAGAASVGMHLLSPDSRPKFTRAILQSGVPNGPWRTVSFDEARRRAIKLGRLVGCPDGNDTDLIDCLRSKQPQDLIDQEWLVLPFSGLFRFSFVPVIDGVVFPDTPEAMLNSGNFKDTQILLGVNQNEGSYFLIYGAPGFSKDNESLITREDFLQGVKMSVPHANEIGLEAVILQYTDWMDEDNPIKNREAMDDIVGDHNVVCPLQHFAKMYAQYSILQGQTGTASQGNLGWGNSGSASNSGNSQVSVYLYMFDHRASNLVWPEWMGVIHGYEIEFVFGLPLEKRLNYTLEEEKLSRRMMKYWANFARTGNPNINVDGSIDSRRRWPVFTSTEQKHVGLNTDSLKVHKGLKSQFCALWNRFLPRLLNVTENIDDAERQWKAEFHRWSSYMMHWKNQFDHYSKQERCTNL
The target in series [21] is T2, Acetylcholinesterase. The series can be described thus: Competitive inhibition of electric eel AChE using acetylthiocholine iodide as substrate by Lineweaver-Burk plot analysis. Summed up:
as §2

The subject of series [22] is Rattus norvegicus. The series can be described thus: Activity at AChE in Charles Foster rat prefrontal cortex assessed as substrate hydrolyzed per mg of protein at 10 mg/kg, po for 8 days by Ellman's method (reference value: 45.83 +/- 0.94 mol/min). It is filed as functional.

In general, Ki refers to a dissociation constant, usually derived from enzyme kinetics or from competition with a known ligand. Lower therefore signals a stronger hold on the target. `COc1cc(/C=N/NC(=O)Nc2ccncc2)ccc1O`: the Activity with Rattus norvegicus [1] is 36.83 mol/min; with Rattus norvegicus [2] it was “Dose-dependent effect”; in the series with Rattus norvegicus [9], “Non-toxic”; with Rattus norvegicus [10], “Non-toxic”; in the series with Rattus norvegicus [12], 35.83 mol/min; in the series on Rattus norvegicus [14], 36.62 mol/min. Besides, the Activity in the series with Rattus norvegicus [15] came out at 33.67 mol/min; in the series on Rattus norvegicus [18], 39.5 mol/min; with Rattus norvegicus [22], 35.5 mol/min. Moreover, the Time in the series on Rattus norvegicus [3] is 40.5 s; in the series with Rattus norvegicus [4], 65 s; in the series with Rattus norvegicus [5] it was 68.17 s; in the series with Rattus norvegicus [6], 49.67 s; with Rattus norvegicus [8] it was 46.17 s; in the series on Rattus norvegicus [11], 64.5 s. The Time is 52 s in the series with Rattus norvegicus [16] and 57.87 s in the series with Rattus norvegicus [19]. Also, the Ki is 446 µM at Cholinesterase [7] and 20.5 µM at Acetylcholinesterase [21]. For the same molecule, the IC50 was 528 µM against Cholinesterase [13], 18.7 µM on Acetylcholinesterase [20] (read-out: IC50) and 19.1 µM on Acetylcholinesterase [20] (read-out: pIC50 (converted)). Besides, in series [17], the Ratio IC50 was 28.2.

For `O=C(N/N=C/c1ccccc1O)Nc1ccncc1`, the Activity in the series with Rattus norvegicus [1] was 36.83 mol/min; in the series with Rattus norvegicus [2], “Dose-dependent effect”; with Rattus norvegicus [9], “Non-toxic”; in the series with Rattus norvegicus [10] it was “Non-toxic”; in the series with Rattus norvegicus [12], 36.33 mol/min; with Rattus norvegicus [14], 39.33 mol/min. The figures for the Activity in the series with Rattus norvegicus [15], in the series on Rattus norvegicus [18] and in the series on Rattus norvegicus [22] were 34.67 mol/min, 39.17 mol/min and 37.5 mol/min, respectively. Further, the Time with Rattus norvegicus [3] is 48.15 s; in the series on Rattus norvegicus [4], 67.33 s; with Rattus norvegicus [5], 70.17 s; with Rattus norvegicus [6], 54.19 s; in the series with Rattus norvegicus [8] it was 49.12 s; with Rattus norvegicus [11] it was 65 s. Further, the values for the Time in the series on Rattus norvegicus [16] and in the series with Rattus norvegicus [19] were 55.21 s and 63.67 s, respectively. The results for the Ki on Cholinesterase [7] and on Acetylcholinesterase [21] were 212 µM and 25.6 µM, respectively. The IC50 on Cholinesterase [13] is 246 µM; on Acetylcholinesterase [20] (read-out: IC50) it was 32.5 µM; on Acetylcholinesterase [20] (read-out: pIC50 (converted)), 33.1 µM. Moreover, in series [17], the Ratio IC50 was determined as 7.56.

`O=C(N/N=C/c1ccc(O)cc1O)Nc1ccncc1`: the Activity was 35.03 mol/min in the series on Rattus norvegicus [1]; “Dose-dependent effect” with Rattus norvegicus [2]; “Non-toxic” with Rattus norvegicus [9]; “Non-toxic” with Rattus norvegicus [10]; 34.83 mol/min with Rattus norvegicus [12]; 36.17 mol/min in the series on Rattus norvegicus [14]. Further, the figures for the Activity with Rattus norvegicus [15], in the series with Rattus norvegicus [18] and in the series on Rattus norvegicus [22] were 32.5 mol/min, 37.5 mol/min and 34.83 mol/min, respectively. In addition, the Time in the series with Rattus norvegicus [3] turned out to be 40.33 s; in the series on Rattus norvegicus [4], 65.17 s; in the series with Rattus norvegicus [5] it was 65.57 s; with Rattus norvegicus [6], 49.17 s; with Rattus norvegicus [8], 42.5 s; in the series on Rattus norvegicus [11], 61.83 s. Also, the Time was 51 s in the series with Rattus norvegicus [16] and 57.67 s in the series on Rattus norvegicus [19]. Also, the Ki at Cholinesterase [7] was determined as 72.7 µM; at Acetylcholinesterase [21], 3.56 µM. The IC50 against Cholinesterase [13] is 58.2 µM; on Acetylcholinesterase [20] (read-out: IC50), 4.26 µM. The Ratio IC50 in series [17] is 13.7.
